High-throughput results (PubChem)
Most compounds without a hit are left out; they make up all but 2.3% or so of the library.
Diaph act CS – compounds boosting diaphorase resazurin reduction – biochemical, uHTS, resorufin fluorescence, counter-screen for diaphorase-coupled primary assays, primary screen; Diaphorase/resazurin coupled assay, 16 min; stronger effect = higher value; 1 = vehicle wells, 0 = NADH-free wells; activation factor at 20 µM; hit rate 0.005% among 190,000; AID 1229, 2008;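 active means diaphorase activity raised at least twofold by the compound at 20 µM; inactive means activation factor below 2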
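Material: Purified diaphorase enzyme from Clostridium kluyveri | Buffer or medium: 50 mM HEPES pH 7.4 with 4.542 mM MgCl2, 0.005% Tween 20 | Times: 16 min enzyme reaction, ambient temperature | Signal: Red resorufin fluorescence at 544/590 nm excitation/emission | Measure: Increased resorufin signal from activators or reducing compounds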
Diaphorase inh – diaphorase inhibitors and chemical oxidizers, primary screen, counter-screen for diaphorase-coupled primary assays, biochemical, uHTS, resorufin fluorescence | hit rate 0.69% among 190,000 | diaphorase resazurin-to-resorufin fluorescence, NADH, 16 min; bacterial (C. kluyveri) enzyme, not human | AID 1217, 2008 | inhibition, % at 20 µM;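 active means primary screen inhibition at 20 µM above a set limit, cut at about 50% in these data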;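 further: plate controls were DMSO with full reaction for no effect and wells lacking NADH for full effect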
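Detection: fluorescence of resorufin formed from resazurin, Ex 544/Em 590 nm; test system: Clostridium kluyveri diaphorase enzyme; amount: 0.14 U/mL diaphorase, enzyme working solution; times: 16-min room-temperature incubation before reading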
FLuc act counter – FLuc activators, initial screening, artefact control for FLuc-dependent activation tests, biochemical, ATPlite luminescence; Luciferin 4-monooxygenase (Photinus pyralis), P08659; ATPlite luciferase biochemical, 10 min; 0 = ATP-free wells, 1 = DMSO control; activation factor at 10 µM; 200,000 tested, under 10 active;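 active means luciferase activation factor, scaled between plate controls, of at least 2 with compound at 10 µM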
Target sequence (P08659 whole entry, looked up): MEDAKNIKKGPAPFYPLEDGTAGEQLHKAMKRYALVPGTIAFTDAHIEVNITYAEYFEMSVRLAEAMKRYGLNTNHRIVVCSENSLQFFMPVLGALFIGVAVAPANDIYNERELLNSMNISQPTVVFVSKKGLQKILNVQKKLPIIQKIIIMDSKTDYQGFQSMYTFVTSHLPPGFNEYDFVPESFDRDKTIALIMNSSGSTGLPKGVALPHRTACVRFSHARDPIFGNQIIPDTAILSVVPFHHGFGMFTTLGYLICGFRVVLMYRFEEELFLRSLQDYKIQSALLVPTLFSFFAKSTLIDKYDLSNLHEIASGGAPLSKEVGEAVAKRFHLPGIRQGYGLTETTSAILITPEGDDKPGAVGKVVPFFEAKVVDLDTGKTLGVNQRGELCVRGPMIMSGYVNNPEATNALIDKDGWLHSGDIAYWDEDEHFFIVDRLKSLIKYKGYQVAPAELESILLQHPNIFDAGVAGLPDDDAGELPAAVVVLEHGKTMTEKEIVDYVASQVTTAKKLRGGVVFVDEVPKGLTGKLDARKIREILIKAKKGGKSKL
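Assay system: Luciferase/luciferin detection reagent, cell-free biochemical luciferase assay / Read-out: luciferase activation / Benchmarks: No-ATP low control, compound-free enzyme-plus-ATP high control / Medium: PBS buffer for ATP / Detection: luminescence measurement of luciferase light output / Schedule: 10 min at ambient temperature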
G6PDH CS – L. mesenteroides G6PDH inhibitors, counter-screen for G6PDH-coupled screening assays, biochemical, Leuconostoc mesenteroides enzyme | glucose-6-phosphate dehydrogenase [Leuconostoc mesenteroides] | hit rate 0.12% among 200,000 | AID 1020, 2008 | Purified L. mesenteroides G6PDH, diaphorase/resazurin coupled fluorescence, 45 min | inhibition, % at 5 µM; in the data active means inhibition above about 50%
FLuc inh counter – firefly luciferase enzyme inhibitors, primary screen, artefact control for luciferase-based inhibitor screens, biochemical, luminescence, ATPLite; AID 1006, 2008; inhibition, % at 10 µM; 10 min; hit rate 1.5% among 200,000;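 active means inhibition above about 50% when tested at 10 µM, limit read from the data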
Starred values were filed as active, the others as inactive.

SMILES	Diaph act CS	Diaphorase inh	FLuc act counter	G6PDH CS	FLuc inh counter
Clc1ccc(/C=N/Nc2ccccn2)cc1	1.1	-7.5	0.9	8.0	8.9
Cc1cc(OC(C)C(=O)N/N=C/CC(C)c2ccccc2)ccc1Cl (configuration not stated)	1	-3.6	1.1	4.1	-10.6
CC1=NN(c2ccccc2)C(=O)/C1=C/c1c(O)n(-c2ccc(F)cc2)[nH]c1=O	0.7	25.1	0.4	-24.6	62.6*
Oc1ccccc1C=NCC(O)c1ccccc1 (configuration not stated)	0.8	18.2	1	5.8	-1.3
CCOC(=O)c1sc(NC(=O)/C=C/c2c(F)cccc2Cl)nc1C	0.9	10.2	1	7.5	-1.6
CSc1nnc(-c2ccccc2SC)o1	0.9	5.3	1	6.0	1.9
O=C1C2=C(c3ccccc31)[N+](=O)[C@@H]1CCCC[C@@H]1N2[O-]	0.2	75.6*	1.1	28.5	-7.7
O=c1c2c(nc3cc(-c4ccc(F)cc4)[nH]n13)CCCC2	1	-1.6	0.3	7.6	67.6*
CC(C)(C)C(=O)Nc1cc2nn(-c3ccccc3)nc2cc1Cl	0.9	10.7	0	8.1	97.1*
O=C(COC(=O)c1cccc(NC(=O)c2ccco2)c1)c1ccc(Br)cc1	0.8	21.8	0.4	-0.1	60.1*
CCC(=O)OCCNc1cc(Sc2nc3ccccc3s2)c2nonc2c1[N+](=O)[O-]	0.4	58.3*	1	21.2	-3.4
O=[N+]([O-])c1c(NCCCO)cc(Sc2nc3ccccc3s2)c2nonc12	0.3	70.9*	1	50.6*	-1.2
COCCn1c(C)cc(C(=O)COC(=O)c2ccc[nH]c2=O)c1C	0.9	6.3	0.2	4.1	84.1*
CC(=O)Nc1sc2c(c1C#N)CCC(C)C2 (configuration not stated)	0.9	8.1	1	14.9	1.7
Cc1nc2c(C(=O)NCCC(C)C)c[nH]n2c(=O)c1Cl	0.7	28.4	1.1	0.3	-8.9
CN(C)c1nc(Oc2ccc(=O)[nH]n2)nc(N2CCCCC2)n1	0.9	8.0	1	7.6	-3.9
c1ccc(-c2nc3ccccc3o2)nc1	0.9	12.2	0.7	-0.6	31.3
N/C(=N\N=C\c1ccc(O)cc1)c1nonc1N	1.1	-7.1	0.5	1.6	50.8*
O=C(CN1CCCc2ccccc21)N/N=C/c1c(O)ccc2ccccc12	0.7	25.2	1	-15.5	-3.4
CC1CCN(CC(O)COC2CC(C)CCC2C(C)C)CC1 (configuration not stated)	1	2.4	1	6.7	-1.8
C/C(=N\NC(=O)c1ccn(C)n1)c1cccc(NC(=O)c2ccc(C)s2)c1	0.9	8.7	0.3	-0.9	73.4*
Cc1ccc(O)c(NC(=O)c2noc3c2CCCCC3)c1	0.9	5.4	0.3	5.7	65.3*
CC(C)N(Cc1nc(-c2ccc3c(c2)OCO3)no1)Cc1nccn1C	0.8	21.1	1.1	4.7	-5.7
O=c1c(Cl)c(NCCCO)cnn1-c1nc2ccccc2[nH]1	1	-2.1	0.6	9.5	37.6
CSc1ccccc1NC(=O)Nc1ccccc1	0.9	7.0	0.9	-12.4	6.6
SMILES	Diaph act CS	Diaphorase inh	FLuc act counter	G6PDH CS	FLuc inh counter
O=C(Nc1nnc(-c2ccccc2Cl)o1)c1ccco1	0.8	20.0	0.3	8.6	65.9*
CS(=O)(=O)c1ccc(C(=O)OCc2nnc(-c3ccc(Cl)cc3)o2)cc1[N+](=O)[O-]	1	1.5	1	-7.7	-0.5
Cc1cccnc1NC(=S)NC(=O)c1cncc(Br)c1	0.8	15.9	0.5	7.4	45.3
CCOc1ccc(/C=N/NC(=O)c2ccccc2NC(=O)c2ccc(OC)cc2)cc1	0.9	13.6	0.1	-12.9	94.1*
N/C(=N\OC(=O)c1ccccc1)c1ccncc1	1.1	-13.1	0.3	-0.1	65.9*
COc1ccc(CCN2CC(O)=C(c3nc(C)cs3)C2=N)cc1OC	1	2.7	1	8.3	-3.2
CC(C)c1cc(NCCCN2CCOCC2)n2c(nc3ccccc32)c1C#N	0.9	7.2	1.1	10.4	-5.1
CCN(CC)c1ccc2c(c1)CCCN2	0.4	59.4*	1	34.7	-2.4
CCN1C(=O)N(CC)C2C1N(CO)C(=O)N2CO (configuration not stated)	1.1	-10.6	1	1.4	-0.6
CCOc1cc(CNc2ccc3[nH]c(=O)[nH]c3c2)ccc1OCC(=O)NC(C)(C)C	0.3	66.1*	1	-42.6	-3.8
Cc1ccccc1-c1nc(-c2cccnc2)no1	0.9	10.1	0.8	8.9	21.4
CCOC(=O)c1sc(NC(=O)c2ccccc2OC)nc1C	1	1.4	0.4	-49.8	61.6*
C/C(=N/NC(=O)c1ccc2c(c1)OCO2)c1cccc(NC(=O)C(C)(C)C)c1	0.8	20.6	0.5	-16.0	52.9*
CCOP(=O)(OCC)C(O)c1cc(OC)c(OC)c(OC)c1 (configuration not stated)	0.9	6.9	1	7.1	-2.2
Oc1ccc(N=Cc2ccc(OCc3ccccc3)cc2)cc1	0.5	52.7*	0.9	39.4	12.0
COc1ccc(C(=O)NCC(=O)OCC(=O)Nc2cc([N+](=O)[O-])ccc2F)cc1	1	2.5	0.7	8.5	29.5
CCc1ccc2oc(-c3cc(N)ccc3O)nc2c1	1.1	-7.3	0.1	-10.9	88.3*
COc1ccc(-c2n(Cc3ccccc3)c3ccccc3[n+]2Cc2ccccc2)cc1	1.4	-35.2	1	12.7	-1.1
S=c1[nH]nc(-c2cc(-c3ccco3)[nH]n2)n1-c1ccccc1Cl	0.3	70.7*	1	7.0	-0.2
CCOc1ccc(/C=N/Nc2ccccn2)cc1	0.9	6.5	0.2	-0.5	82.0*
CCCn1c(CNc2ccccc2O)nc2ccccc21	0.7	32.5	1	62.4*	0.5
NS(=O)(=O)c1ccc(CNC(=S)NC2CC2)cc1	1.1	-11.3	1	-0.5	0.8
C/C(=N/OCc1ccc(Br)cc1)c1ccccn1	0.9	9.0	0.5	0.9	45.3
O=C(O)c1cccc(N2C(=O)c3ccc(Oc4ccc(Cl)cc4)cc3C2=O)c1	0.8	17.6	1	23.9	3.7
CC(C)(C)c1ccc(/C=C2\SC(=O)N(CCNC(=O)c3cccc(S(=O)(=O)N4CCOCC4)c3)C2=O)cc1	0.9	8.3	0.3	-6.9	68.7*
CCC1(CC)N=C(c2ccccc2)C(=S)N1	0.9	7.5	1	8.0	-2.8
Cc1ccc(C(=O)COC(=O)c2cccc(NC(=O)c3ccc([N+](=O)[O-])cc3[N+](=O)[O-])c2)cc1	1	-2.3	0	3.6	96.0*
CCOC(=O)c1cnc2c(N=Nc3ccccc3)c(N)nn2c1N	0.9	7.3	0.3	-1.7	69.9*
